Experiments:
[1] = molecular target: T1, Glycogen phosphorylase, muscle form (Oryctolagus cuniculus, UniProt P00489); assay: Inhibition of rabbit muscle glycogen phosphorylase
T1 sequence (P00489 whole entry): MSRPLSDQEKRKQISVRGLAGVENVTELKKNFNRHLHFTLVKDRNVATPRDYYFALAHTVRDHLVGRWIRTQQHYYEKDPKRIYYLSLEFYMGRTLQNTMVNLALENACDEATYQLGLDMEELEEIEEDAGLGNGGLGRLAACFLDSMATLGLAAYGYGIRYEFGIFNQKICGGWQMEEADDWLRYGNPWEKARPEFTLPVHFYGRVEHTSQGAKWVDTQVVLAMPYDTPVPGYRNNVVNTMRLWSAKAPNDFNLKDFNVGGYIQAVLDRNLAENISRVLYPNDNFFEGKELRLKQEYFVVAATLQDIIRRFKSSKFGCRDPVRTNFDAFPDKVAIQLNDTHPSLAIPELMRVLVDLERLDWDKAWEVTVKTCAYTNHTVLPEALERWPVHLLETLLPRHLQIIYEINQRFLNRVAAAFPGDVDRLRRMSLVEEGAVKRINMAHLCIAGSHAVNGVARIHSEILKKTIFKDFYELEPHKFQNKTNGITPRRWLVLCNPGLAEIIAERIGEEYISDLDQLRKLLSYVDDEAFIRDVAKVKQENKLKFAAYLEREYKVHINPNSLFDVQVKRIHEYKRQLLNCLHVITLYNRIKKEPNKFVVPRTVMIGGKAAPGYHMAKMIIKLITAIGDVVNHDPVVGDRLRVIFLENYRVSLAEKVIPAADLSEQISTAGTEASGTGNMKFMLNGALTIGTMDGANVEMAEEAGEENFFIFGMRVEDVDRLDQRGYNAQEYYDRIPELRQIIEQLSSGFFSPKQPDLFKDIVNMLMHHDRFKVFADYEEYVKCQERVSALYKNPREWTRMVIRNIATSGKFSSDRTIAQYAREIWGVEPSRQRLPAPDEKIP

[2] = molecular target: T2, Glycogen phosphorylase, muscle form (Oryctolagus cuniculus) (UniProt P00489); assay: Inhibition of rabbit muscle glycogen phosphorylase at 222 uM
T2 sequence (whole entry): T1 sequence (P00489 whole entry)
Outline: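 Rabbit muscle glycogen phosphorylase a at 0.475 µg/mL, assayed in the glycogen-synthesis direction. Run 30 min at 22 °C. Compounds added in 14% DMSO. Released phosphate read at 620 nm by malachite green/ammonium molybdate in 1 M HCl. Duplicates on two occasions, averaged.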

[3] = molecular target: T2, Glycogen phosphorylase, muscle form (Oryctolagus cuniculus); details: 111 uM

SMILES	IC50 [1] [µM]	inhibition [2] [%]	inhibition [3] [%]
O=C(Cn1cccc(NCc2ccccc2)c1=O)NCc1ccc(Cl)c(Cl)c1	6.3	94	
CCOC(=O)Cn1cccc(NC(C)=O)c1=O		< 20	
O=C(Cn1cccc(NC(=O)c2ccccc2)c1=O)N[C@H](CO)c1ccccc1		< 20	
CC(C)NC(=O)Cn1cccc(NC(=O)c2ccccc2)c1=O		< 20	
O=C(Cn1cccc(NCc2ccccc2)c1=O)NC1CCN(Cc2ccccc2)CC1	813	45	
O=C(Nc1cccn(CC(=O)N2CCCC2)c1=O)c1ccccc1		< 20	
O=C(Cn1cccc(NC(=O)c2ccccc2)c1=O)NC1CCN(Cc2ccccc2)CC1		< 20	
CC(=O)Nc1cccn(CC(=O)NCc2ccccc2)c1=O		< 20	
CCCNC(=O)Cn1cccc(NC(C)=O)c1=O		< 20	
CCCCNC(=O)Cn1cccc(NC(=O)c2ccccc2)c1=O		< 20	
CC(=O)Nc1cccn(CC(=O)N2CCCC2)c1=O		< 20	
CC(C)(CO)NC(=O)Cn1cccc(NC(=O)c2ccccc2)c1=O		< 20	
CCCNc1cccn(CC(=O)OCC)c1=O		< 20	
CC(=O)Nc1cccn(CC(=O)NC(C)C)c1=O		< 20	
CC(C)CNC(=O)Cn1cccc(NC(=O)c2ccccc2)c1=O		< 20	
CCCNc1cccn(CC(=O)NCc2ccc(Cl)c(Cl)c2)c1=O	1770	40	
O=C(Cn1cccc(NCc2ccccc2)c1=O)N[C@H](CO)c1ccccc1	120	40	
O=C(Nc1cccn(CC(=O)N2CCOCC2)c1=O)c1ccccc1		< 20	
CCNC(=O)Cn1cccc(NC(=O)c2ccccc2)c1=O		< 20	
O=C(Cn1cccc(NC(=O)c2ccccc2)c1=O)NN1CCOCC1		< 20	
O=C(Cn1cccc(NC(=O)c2ccccc2)c1=O)NCc1ccc(Cl)c(Cl)c1	162	45	
O=C(Nc1cccn(CC(=O)N2CCCCC2)c1=O)c1ccccc1		< 20	
O=C(Cn1cccc(NCc2ccccc2)c1=O)NCc1ccccc1	34.2		96
COc1ccccc1CNC(=O)Cn1cccc(NCc2ccccc2)c1=O	308	38	

SMILES	IC50 [1] [µM]	inhibition [2] [%]	inhibition [3] [%]
O=C(Cn1cccc(NC(=O)c2ccccc2)c1=O)NCc1ccccn1		< 20	
CCOC(=O)Cn1cccc(NC(=O)c2ccccc2)c1=O		< 20	
CCOC(=O)Cn1cccc(NCc2ccccc2)c1=O		< 20	
CCCNC(=O)Cn1cccc(NCc2ccccc2)c1=O		< 20	
O=C(Cn1cccc(NCc2ccccc2)c1=O)N[C@H](CO)Cc1ccccc1		94	
NS(=O)(=O)c1ccc(CCNC(=O)Cn2cccc(NC(=O)c3ccccc3)c2=O)cc1		< 20	
NCCNC(=O)Cn1cccc(NC(=O)c2ccccc2)c1=O		< 20	
O=C(Cn1cccc(NC(=O)c2ccccc2)c1=O)N[C@H](CO)Cc1ccccc1		< 20	
O=C(Cn1cccc(NC(=O)c2ccccc2)c1=O)NCc1ccccc1		< 20	
CCCNC(=O)Cn1cccc(NCCC)c1=O		< 20	
CCCNc1cccn(CC(=O)NCc2ccccc2)c1=O	343	80	
O=C(Cn1cccc(NC(=O)c2ccccc2)c1=O)N[C@@H](CO)Cc1ccccc1		< 20	
O=C(Cn1cccc(NC(=O)c2ccccc2)c1=O)NCCO		< 20	
CCCNc1cccn(CC(=O)N2CCCC2)c1=O		< 20	
CC(=O)Nc1cccn(CC(=O)NC2CCCCC2)c1=O		< 20	
O=C(Cn1cccc(NCc2ccccc2)c1=O)NCc1ccccn1		< 20	
O=C(Cn1cccc(NC(=O)c2ccccc2)c1=O)NCCCN1CCOCC1		< 20	
CC(=O)Nc1cccn(CC(=O)NCCO)c1=O		< 20	
O=C(Cn1cccc(NCc2ccccc2)c1=O)N1CCCC1		< 20	
CC(C)NC(=O)Cn1cccc(NCc2ccccc2)c1=O		< 20	
O=C(Cn1cccc(NC(=O)c2ccccc2)c1=O)NCCN1CCCCC1		< 20	
COCCCNC(=O)Cn1cccc(NC(=O)c2ccccc2)c1=O		< 20	
CC(=O)Nc1cccn(CC(=O)NCc2ccc(Cl)c(Cl)c2)c1=O	372	45	
CCCNC(=O)Cn1cccc(NC(=O)c2ccccc2)c1=O		< 20	
